{"data": "Published values collected from several papers", "target": "Beta-adrenergic receptor kinase 1 (GRK2, Homo sapiens, UniProt P25098)", "Sequence (P25098 1-689, as in one of the studies)": "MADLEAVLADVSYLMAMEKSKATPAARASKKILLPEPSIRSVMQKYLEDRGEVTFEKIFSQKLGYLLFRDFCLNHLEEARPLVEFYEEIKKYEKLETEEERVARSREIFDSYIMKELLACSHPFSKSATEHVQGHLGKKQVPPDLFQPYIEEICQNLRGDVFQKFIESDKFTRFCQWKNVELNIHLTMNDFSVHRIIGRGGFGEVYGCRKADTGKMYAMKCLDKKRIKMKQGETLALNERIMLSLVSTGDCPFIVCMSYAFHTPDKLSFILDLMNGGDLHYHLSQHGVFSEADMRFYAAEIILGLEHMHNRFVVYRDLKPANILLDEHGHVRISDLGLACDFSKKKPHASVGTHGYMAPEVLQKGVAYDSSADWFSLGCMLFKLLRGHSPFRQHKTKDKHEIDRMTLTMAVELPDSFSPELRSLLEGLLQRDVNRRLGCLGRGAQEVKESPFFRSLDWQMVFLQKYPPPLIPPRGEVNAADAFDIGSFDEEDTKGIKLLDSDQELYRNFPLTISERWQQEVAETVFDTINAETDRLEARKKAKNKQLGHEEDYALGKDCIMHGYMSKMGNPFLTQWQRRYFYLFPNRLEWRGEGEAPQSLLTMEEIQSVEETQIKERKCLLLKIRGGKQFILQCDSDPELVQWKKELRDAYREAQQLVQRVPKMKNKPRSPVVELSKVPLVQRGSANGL"}
{"SMILES": "F[C@@H]1CCN(c2nccc(-c3cnn4ncccc34)n2)C1", "assay": "binding", "setting": "1 µM", "remaining binding": "54%"}
{"SMILES": "COc1ccc2c(c1)O[C@H](c1ccc(OC)c(OC)c1)C[C@@H]2NC(=O)C1(c2ccc3c(c2)OC(F)(F)O3)CC1", "assay": "cell-free assay, competition with immobilised ligand", "setting": "1 µM", "remaining binding": "84%"}
{"SMILES": "c1cncc(-c2cccc(Nc3nccc(NC4CCCCC4)n3)c2)c1", "assay": "binding, competition with immobilised ligand", "setting": "10 µM", "remaining binding": "100%"}
{"SMILES": "Cc1c(NC(=O)c2cc(C(N)=O)nc3cc(F)ccc23)c(C(F)(F)F)nn1Cc1ccc(C(C)(C)C)cc1", "assay": "cell-free assay, competition with immobilised ligand", "setting": "1 µM", "remaining binding": "100%"}
{"SMILES": "C[C@@H]1CCN(c2nccc(-c3cnn4ncccc34)n2)C1", "assay": "binding, competition with immobilised ligand", "setting": "1 µM", "remaining binding": "57%"}
{"SMILES": "CO[C@H]1CC[C@H](CNc2ccc(S(=O)(=O)NC(=O)c3ccc(N4CCN(CC5=C(c6ccc(Cl)cc6)CC(C)(C)CC5)CC4)cc3Oc3cnc4[nH]ccc4c3)cc2[N+](=O)[O-])CC1", "assay": "cell-free assay, competition with immobilised ligand", "setting": "1 µM", "remaining binding": "85%"}
{"SMILES": "Cc1cnc(Nc2ccc(C(=O)N3CCC(N4CCCC4)CC3)cc2)nc1-c1cc2ccccc2s1", "assay": "binding, competition with immobilised ligand", "setting": "1 µM", "remaining binding": "56%"}
{"SMILES": "CNC(=O)[C@@H]1CC[C@@H](n2c(-c3ccc4cnccc4c3)nc3ccc(C(=O)NCc4cccc(C(N)=O)c4)cc32)C1", "assay": "binding, competition with immobilised ligand", "setting": "1 µM", "remaining binding": "92%"}
{"SMILES": "CO[C@@H](C)c1c(Nc2ccc([C@@H](N(C)C(=O)C3CCS(=O)(=O)CC3)C(F)(F)F)cc2)cnc2cc(Cl)nn12", "assay": "cell-free assay, competition with immobilised ligand", "setting": "1 µM", "remaining binding": "92%"}
{"SMILES": "C[C@@H](c1ccc(-n2cnc3c(N)ncnc32)cc1)N1CCc2nn(C)c(Cc3ccccc3)c2C1=O", "assay": "binding, competition with immobilised ligand", "setting": "0.1 µM", "remaining binding": "67%"}
{"SMILES": "O=C(c1ccc(Nc2nccc(-c3cc4ccccc4s3)n2)cc1)N1CCC(N2CCCC2)CC1", "assay": "binding, competition with immobilised ligand", "setting": "1 µM", "remaining binding": "100%"}
{"SMILES": "CN(C)c1nccc(-c2cnc3ncccn23)n1", "assay": "binding, competition with immobilised ligand", "setting": "1 µM", "remaining binding": "92%"}
{"SMILES": "C=CC(=O)N1CCC(C(=O)NCC(=O)N2CCN(c3nc(-c4cnc(N)nc4C(F)F)nc(N4CCOCC4)n3)CC2)CC1", "assay": "binding, competition with immobilised ligand", "setting": "1 µM", "remaining binding": "100%"}
{"SMILES": "Cc1cnn2ncc(-c3ccnc(N(C)C)n3)c2c1", "assay": "binding", "setting": "1 µM", "remaining binding": "50%"}
{"SMILES": "Nc1cnc(N2CCc3cc(S(=O)(=O)Nc4c(F)cc(Cl)cc4F)cc(N4CCCC4=O)c32)nc1", "assay": "cell-free assay, competition with immobilised ligand", "setting": "1 µM", "remaining binding": "100%"}
{"SMILES": "O=C(Nc1c[nH]nc1C(=O)NC1CCNCC1)c1cc(F)cc(F)c1", "assay": "binding, competition with immobilised ligand", "setting": "1 µM", "remaining binding": "100%"}
{"SMILES": "N[C@@H]1CCN(c2nccc(-c3cnn4ncccc34)n2)C1", "assay": "binding", "setting": "1 µM", "remaining binding": "82%"}
{"SMILES": "O=C(NCCCN1CCOCC1)c1ccc(Nc2nccc(-c3cc4ccccc4s3)n2)cc1", "assay": "binding, competition with immobilised ligand", "setting": "1 µM", "remaining binding": "65%"}
{"SMILES": "CN(C)c1nccc(-c2cnn3ncccc23)n1", "assay": "binding, competition with immobilised ligand", "setting": "1 µM", "remaining binding": "74%"}
{"SMILES": "Cc1nc(C2CCN(C(=O)c3ccc(OC(F)(F)F)cc3N)CC2)c2ncc(N3CCN(C)CC3)cc2n1", "assay": "cell-free assay, competition with immobilised ligand", "setting": "1 µM", "remaining binding": "92%"}
